{"source": "ChEMBL document CHEMBL3272019", "about": "“Synthesis and some properties and antitumor effects of the actinomycin lactam analog, (di(1-L-alpha, beta-diaminopropionic))actinomycin D1” (1976)", "key": {"[1]": {"test_system": "Calf thymus DNA", "assay": "Binding affinity to calf thymus DNA at 25 uM by visible and near-UV CD spectrophotometry", "format": "nucleic-acid assay", "conditions": "Bos taurus", "method_in_brief": "(§1)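 CD spectra, visible and near-UV, of 25.0 µM drug alone and with DNA (calf thymus or PM2, 0.52 mM as nucleotide phosphorus) in 0.01 M sodium phosphate, pH 7.0. Recorded at about 23° in tandem 1-cm cylindrical quartz cells. Drug concentration was set spectrophotometrically at 440 nm.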"}, "[2]": {"test_system": "Pseudoalteromonas phage PM2", "assay": "Binding affinity to bacteriophage PM2 DNA at 25 uM by visible and near-UV CD spectrophotometry", "method_in_brief": "as §1"}, "[3]": {"test_system": "Calf thymus DNA", "assay": "Binding affinity to calf thymus DNA at 37.1 uM by visible and near-UV CD spectrophotometry", "format": "nucleic-acid assay", "conditions": "Bos taurus", "method_in_brief": "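Visible/near-UV CD of 37.1 µM drug, free and with calf thymus DNA at 0.53 mM nucleotide phosphorus, in 0.01 M sodium phosphate pH 7.0 at about 23°. Tandem 1-cm quartz cells were used. Concentration was fixed from absorbance at 440 nm (ε 23585 M⁻¹ cm⁻¹).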"}, "[4]": {"test_system": "Bacillus subtilis", "assay": "Antibacterial activity against Bacillus subtilis Marburg assessed as growth inhibition", "format": "functional"}, "[5]": {"test_system": "Staphylococcus aureus", "assay": "Antibacterial activity against Penicillin-resistant Staphylococcus aureus assessed as growth inhibition", "format": "functional"}, "[6]": {"test_system": "Sarcina", "assay": "Antibacterial activity against Sarcina subflava assessed as growth inhibition", "format": "functional"}, "[7]": {"test_system": "L1210", "assay": "Antitumor activity against mouse L1210 cells allografted in BDF1 mouse assessed as mean survival time at 0.0125 mg/kg/injection, ip administered daily for 9 days (reference value: 9.6 days)", "format": "functional", "conditions": "route intraperitoneal"}, "[8]": {"test_system": "L1210", "assay": "Antitumor activity against mouse L1210 cells allografted in BDF1 mouse assessed as mean survival time at 0.15 mg/kg/injection, ip administered intermittently on days 1, 5 and 9 (reference value: 9.6 days)", "format": "functional", "conditions": "route intraperitoneal"}, "[9]": {"test_system": "L1210", "assay": "Antitumor activity against mouse L1210 cells allografted in BDF1 mouse assessed as mean survival time at 0.2 mg/kg/injection, ip administered as single dose (reference value: 9.6 days)", "format": "functional", "conditions": "route intraperitoneal"}, "[10]": {"test_system": "L1210", "assay": "Antitumor activity against mouse L1210 cells allografted in BDF1 mouse assessed as increase in life span at 0.0125 mg/kg/injection, ip administered daily for 9 days", "format": "functional", "conditions": "216 h, route intraperitoneal"}, "[11]": {"test_system": "L1210", "assay": "Antitumor activity against mouse L1210 cells allografted in BDF1 mouse assessed as increase in lifespan at 0.15 mg/kg/injection, ip administered intermittently on days 1, 5 and 9", "format": "functional", "conditions": "route intraperitoneal"}, "[12]": {"test_system": "L1210", "assay": "Antitumor activity against mouse L1210 cells allografted in BDF1 mouse assessed as increase in life span at 0.2 mg/kg/injection, ip administered as single dose", "format": "functional", "conditions": "route intraperitoneal"}, "[13]": {"test_system": "P388", "assay": "Antitumor activity against mouse P388 cells allografted in BDF1 mouse assessed as mean survival time at 0.1 mg/kg/injection, ip administered daily for 9 days (reference value: 10.5 days)", "format": "functional", "conditions": "route intraperitoneal", "method_in_brief": "(§2)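 P388 leukaemia: 10⁶ cells implanted ip on day 0 into groups of eight male BDF mice. Dosing was ip daily on days 1–9, on days 1, 5 and 9, or as a single day-1 dose, over four- to fivefold dose ranges. Median survival time (range of deaths) and percent increase in life-span were recorded, with survivors/total counted at day 60.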"}, "[14]": {"test_system": "P388", "assay": "Antitumor activity against mouse P388 cells allografted in BDF1 mouse assessed as mean survival time at 0.15 mg/kg/injection, ip administered intermittently on days 1, 5 and 9 (reference value: 10.5 days)", "format": "functional", "conditions": "route intraperitoneal", "method_in_brief": "as §2"}, "[15]": {"test_system": "P388", "assay": "Antitumor activity against mouse P388 cells allografted in BDF1 mouse assessed as mean survival time at 0.2 mg/kg/injection, ip administered as single dose (reference value: 10.5 days)", "format": "functional", "conditions": "route intraperitoneal", "method_in_brief": "as §2"}, "[16]": {"test_system": "P388", "assay": "Antitumor activity against mouse P388 cells allografted in BDF1 mouse assessed as increase in life span at 0.1 mg/kg/injection, ip administered daily for 9 days measured on day 60", "format": "functional", "conditions": "route intraperitoneal", "method_in_brief": "as §2"}, "[17]": {"test_system": "P388", "assay": "Antitumor activity against mouse P388 cells allografted in BDF1 mouse assessed as increase in life span at 0.15 mg/kg/injection, ip administered intermittently on days 1, 5 and 9 measured on day 60", "format": "functional", "conditions": "1440 h, route intraperitoneal", "method_in_brief": "as §2"}, "[18]": {"test_system": "P388", "assay": "Antitumor activity against mouse P388 cells allografted in BDF1 mouse assessed as increase in life span at 0.2 mg/kg/injection, ip administered as single dose measured on day 60", "format": "functional", "conditions": "1440 h, route intraperitoneal", "method_in_brief": "as §2"}, "[19]": {"test_system": "B16", "assay": "Antitumor activity against mouse B16 cells allografted in BDF1 mouse assessed as mean survival time at 0.05 mg/kg/injection, ip administered daily for 9 days (reference value: 28 days)", "format": "functional", "conditions": "route intraperitoneal", "method_in_brief": "(§3)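 B16 melanoma in mice, standard screening method. Schedules were daily on days 1–9, on days 1, 5 and 9, or a single day-1 injection, each over a four- to fivefold dose range. Survival time (range of individual deaths) was recorded, percent increase in life-span computed against untreated controls, and survivors tallied.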"}, "[20]": {"test_system": "B16", "assay": "Antitumor activity against mouse B16 cells allografted in BDF1 mouse assessed as mean survival time at 0.075 mg/kg/injection, ip administered intermittently on days 1, 5 and 9 (reference value: 28 days)", "format": "functional", "conditions": "route intraperitoneal", "method_in_brief": "as §3"}, "[21]": {"test_system": "B16", "assay": "Antitumor activity against mouse B16 cells allografted in BDF1 mouse assessed as mean survival time at 0.05 mg/kg/injection, ip administered as single dose (reference value: 28 days)", "format": "functional", "conditions": "route intraperitoneal", "method_in_brief": "as §3"}, "[22]": {"test_system": "B16", "assay": "Antitumor activity against mouse B16 cells allografted in BDF1 mouse assessed as increase in life span at 0.05 mg/kg/injection, ip administered daily for 9 days measured on day 60", "format": "functional", "conditions": "route intraperitoneal", "method_in_brief": "as §3"}, "[23]": {"test_system": "B16", "assay": "Antitumor activity against mouse B16 cells allografted in BDF1 mouse assessed as increase in life span at 0.075 mg/kg/injection, ip administered intermittently on days 1, 5 and 9 measured on day 60", "format": "functional", "conditions": "1440 h, route intraperitoneal", "method_in_brief": "as §3"}, "[24]": {"test_system": "B16", "assay": "Antitumor activity against mouse B16 cells allografted in BDF1 mouse assessed as increase in life span at 0.05 mg/kg/injection, ip administered as single dose measured on day 60", "format": "functional", "conditions": "1440 h, route intraperitoneal", "method_in_brief": "as §3"}}, "note": "Activity calls are given as the source filed them. The rule behind the calls is not given here.", "data": [{"smiles": "Cc1c2oc3c(C)ccc(C(=O)N[C@H]4CNC(=O)[C@H](C(C)C)N(C)C(=O)CN(C)C(=O)[C@@H]5CCCN5C(=O)[C@@H](C(C)C)NC4=O)c3nc-2c(C(=O)N[C@H]2CNC(=O)[C@H](C(C)C)N(C)C(=O)CN(C)C(=O)[C@@H]3CCCN3C(=O)[C@@H](C(C)C)NC2=O)c(N)c1=O", "values": [{"measurement": "Activity", "setting": "[1]", "result": "Active"}, {"measurement": "Activity", "setting": "[2]", "result": "Active"}, {"measurement": "Activity", "setting": "[3]", "result": "Active"}, {"measurement": "MIC", "setting": "[4]", "result": 0.9, "unit": "µg/mL"}, {"measurement": "IC50", "setting": "[4]; read-out: ID50 (the source's name)", "result": 0.4, "unit": "µg/mL"}, {"measurement": "MIC", "setting": "[5]", "result": 0.35, "unit": "µg/mL"}, {"measurement": "MIC", "setting": "[6]", "result": 0.35, "unit": "µg/mL"}, {"measurement": "MST", "setting": "[7]", "result": 11.2, "unit": "days"}, {"measurement": "MST", "setting": "[8]", "result": 11, "unit": "days"}, {"measurement": "MST", "setting": "[9]", "result": 11.8, "unit": "days"}, {"measurement": "ILS at 0.0125 mg/kg", "setting": "[10]", "result": 17, "unit": "%"}, {"measurement": "ILS at 0.15 mg/kg", "setting": "[11]", "result": 14, "unit": "%"}, {"measurement": "ILS at 0.2 mg/kg", "setting": "[12]", "result": 22, "unit": "%"}, {"measurement": "MST", "setting": "[13]", "result": 14.5, "unit": "days"}, {"measurement": "MST", "setting": "[14]", "result": 14, "unit": "days"}, {"measurement": "MST", "setting": "[15]", "result": 14, "unit": "days"}, {"measurement": "ILS at 0.1 mg/kg", "setting": "[16]", "result": 38, "unit": "%"}, {"measurement": "ILS at 0.15 mg/kg", "setting": "[17]", "result": 33, "unit": "%"}, {"measurement": "ILS at 0.2 mg/kg", "setting": "[18]", "result": 33, "unit": "%"}, {"measurement": "MST", "setting": "[19]", "result": 30, "unit": "days"}, {"measurement": "MST", "setting": "[20]", "result": 32, "unit": "days"}, {"measurement": "MST", "setting": "[21]", "result": 29, "unit": "days"}, {"measurement": "ILS at 0.05 mg/kg", "setting": "[22]", "result": 7, "unit": "%"}, {"measurement": "ILS at 0.075 mg/kg", "setting": "[23]", "result": 14, "unit": "%"}, {"measurement": "ILS at 0.05 mg/kg", "setting": "[24]", "result": 4, "unit": "%"}]}]}
